ChEMBL document CHEMBL1914346, “Discovery and synthesis of novel substituted benzocoumarins as orally active lipid modulating agents” (Bioorg Med Chem Lett, 2011)

Experiments:
Syrian golden hamster [1] = experiment: Antidyslipidemic activity in high fat diet-fed dyslipidemic syrian golden hamster model assessed as decrease in serum LDL level at 10 mg/kg, po administered once daily for 7 days relative to vehicle treated control; assay type: functional, Mesocricetus auratus; design: scale not given: the % may be the effect or the level left
How it was run: (§1)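 Male Golden Syrian hamsters, 12 weeks old, 110 ± 10 g, eight per group, fed high-fat diet plus fructose daily on days 1–10. Oral dosing once daily on days 4–10 in 0.1% gum acacia; HFD-fed vehicle animals served as controls. After the last dose, retro-orbital blood was taken into EDTA and plasma lipids were measured enzymatically on an autoanalyzer. Results are % change versus HFD controls; t-test/ANOVA, p<0.05.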

Syrian golden hamster [2] = experiment: Antidyslipidemic activity in high fat diet-fed dyslipidemic syrian golden hamster model assessed as decrease in serum total cholesterol level at 10 mg/kg, po administered once daily for 7 days relative to vehicle treated control; assay type: functional, Mesocricetus auratus; design: scale not given: the % may be the effect or the level left; how it was run: as §1
Syrian golden hamster [3] = experiment: Antidyslipidemic activity in high fat diet-fed dyslipidemic syrian golden hamster model assessed as increase in serum ratio of serum HDL/total cholesterol level at 10 mg/kg, po administered once daily for 7 days relative to vehicle treated control; assay type: functional, Mesocricetus auratus; how it was run: as §1
Syrian golden hamster [4] = experiment: Antidyslipidemic activity in high fat diet-fed dyslipidemic syrian golden hamster model assessed as increase in serum HDL level at 10 mg/kg, po administered once daily for 7 days relative to vehicle treated control; assay type: functional, Mesocricetus auratus; how it was run: as §1
Syrian golden hamster [5] = experiment: Antidyslipidemic activity in high fat diet-fed dyslipidemic syrian golden hamster model assessed as decrease in serum triglyceride level at 10 mg/kg, po administered once daily for 7 days relative to vehicle treated control; assay type: functional, Mesocricetus auratus; design: scale not given: the % may be the effect or the level left; how it was run: as §1
[6] = Antioxidant activity assessed as trolox equivalent by TEAC assay; assay type: functional
Syrian golden hamster [7] = experiment: Toxicity in syrian golden hamster; assay type: organism-based, Mesocricetus auratus; conditions: in vivo
How it was run: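 HFD-fed male Golden Syrian hamsters, eight per group, dosed orally at 10 mg/kg once daily for 7 days in 0.1% gum acacia. Body weight was recorded daily and food intake was monitored, then compared with HFD vehicle controls.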

Syrian golden hamster [8] = experiment: Antidyslipidemic activity in high fat diet-fed dyslipidemic syrian golden hamster model assessed as decrease in serum total cholesterol level at 2.5 mg/kg relative to vehicle treated control; assay type: functional, Mesocricetus auratus; design: scale not given: the % may be the effect or the level left
How it was run: (§2)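 Dose-response run on a separate set of high-fat/fructose-fed male Golden Syrian hamsters given oral doses of 2.5, 5, 10 and 25 mg/kg. Plasma TC, TG, HDL-C and LDL-C were measured by standard enzymatic methods on a clinical autoanalyzer. HDL/TC ratio was calculated. Results are % change relative to HFD-fed vehicle (gum acacia) controls.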

Syrian golden hamster [9] = experiment: Antidyslipidemic activity in high fat diet-fed dyslipidemic syrian golden hamster model assessed as decrease in serum total cholesterol level at 25 mg/kg relative to vehicle treated control; assay type: functional, Mesocricetus auratus; design: scale not given: the % may be the effect or the level left; how it was run: as §2
Syrian golden hamster [10] = experiment: Antidyslipidemic activity in high fat diet-fed dyslipidemic syrian golden hamster model assessed as decrease in serum LDL level at 5 mg/kg relative to vehicle treated control; assay type: functional, Mesocricetus auratus; design: scale not given: the % may be the effect or the level left; how it was run: as §2
Syrian golden hamster [11] = experiment: Antidyslipidemic activity in high fat diet-fed dyslipidemic syrian golden hamster model assessed as decrease in serum total cholesterol level at 5 mg/kg relative to vehicle treated control; assay type: functional, Mesocricetus auratus; design: scale not given: the % may be the effect or the level left; how it was run: as §2
[12] = target: T1, 3-hydroxy-3-methylglutaryl-coenzyme A reductase (Homo sapiens) (UniProt P04035); experiment: Inhibition of HMG-CoA reductase using HMG-CoA as substrate at 100 uM
T1 sequence (whole entry): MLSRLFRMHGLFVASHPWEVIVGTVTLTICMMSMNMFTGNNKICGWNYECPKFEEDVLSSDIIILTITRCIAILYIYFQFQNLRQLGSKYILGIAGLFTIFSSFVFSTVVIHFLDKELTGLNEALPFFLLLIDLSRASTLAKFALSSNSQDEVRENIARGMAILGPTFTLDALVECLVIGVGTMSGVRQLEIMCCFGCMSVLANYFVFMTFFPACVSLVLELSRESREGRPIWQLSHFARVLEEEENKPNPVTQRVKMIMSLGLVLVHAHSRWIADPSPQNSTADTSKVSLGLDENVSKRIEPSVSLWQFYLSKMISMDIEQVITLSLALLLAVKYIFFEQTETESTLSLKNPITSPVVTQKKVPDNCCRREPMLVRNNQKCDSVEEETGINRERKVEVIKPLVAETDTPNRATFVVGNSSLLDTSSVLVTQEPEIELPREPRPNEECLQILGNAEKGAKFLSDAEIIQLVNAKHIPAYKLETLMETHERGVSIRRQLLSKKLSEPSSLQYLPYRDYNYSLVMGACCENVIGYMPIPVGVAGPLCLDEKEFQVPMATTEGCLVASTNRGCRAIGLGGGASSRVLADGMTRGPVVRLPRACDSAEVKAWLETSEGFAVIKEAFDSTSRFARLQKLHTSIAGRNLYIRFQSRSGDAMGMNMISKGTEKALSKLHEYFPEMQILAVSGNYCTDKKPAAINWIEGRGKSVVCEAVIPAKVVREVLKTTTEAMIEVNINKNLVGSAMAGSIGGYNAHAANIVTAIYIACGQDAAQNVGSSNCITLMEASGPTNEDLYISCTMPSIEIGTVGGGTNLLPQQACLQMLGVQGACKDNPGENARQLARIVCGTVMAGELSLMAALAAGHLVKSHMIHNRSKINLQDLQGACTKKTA
How it was run: (§3)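 HMG-CoA reductase kit assay using supplied HMGR enzyme, HMG-CoA substrate, NADPH and assay buffer. Test concentrations were 5, 10, 25, 50 and 100 µM, with % inhibition recorded at each.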

Syrian golden hamster [13] = experiment: Antidyslipidemic activity in high fat diet-fed dyslipidemic syrian golden hamster model assessed as decrease in serum triglyceride level at 25 mg/kg relative to vehicle treated control; assay type: functional, Mesocricetus auratus; design: scale not given: the % may be the effect or the level left; how it was run: as §2
Syrian golden hamster [14] = experiment: Antidyslipidemic activity in high fat diet-fed dyslipidemic syrian golden hamster model assessed as decrease in serum LDL level at 2.5 mg/kg relative to vehicle treated control; assay type: functional, Mesocricetus auratus; design: scale not given: the % may be the effect or the level left; how it was run: as §2
[15] = target: T1, 3-hydroxy-3-methylglutaryl-coenzyme A reductase (Homo sapiens); experiment: Inhibition of HMG-CoA reductase using HMG-CoA as substrate at 25 uM; how it was run: as §3
Syrian golden hamster [16] = experiment: Antidyslipidemic activity in high fat diet-fed dyslipidemic syrian golden hamster model assessed as increase in serum ratio of HDL/total cholesterol level at 10 mg/kg relative to vehicle treated control; assay type: functional, Mesocricetus auratus; how it was run: as §2
Syrian golden hamster [17] = experiment: Antidyslipidemic activity in high fat diet-fed dyslipidemic syrian golden hamster model assessed as increase in serum ratio of HDL/total cholesterol level at 25 mg/kg relative to vehicle treated control; assay type: functional, Mesocricetus auratus; how it was run: as §2
[18] = target: T1, 3-hydroxy-3-methylglutaryl-coenzyme A reductase (Homo sapiens); experiment: Inhibition of HMG-CoA reductase using HMG-CoA as substrate at 10 uM; how it was run: as §3
Syrian golden hamster [19] = experiment: Antidyslipidemic activity in high fat diet-fed dyslipidemic syrian golden hamster model assessed as increase in serum ratio of HDL/total cholesterol level at 2.5 mg/kg relative to vehicle treated control; assay type: functional, Mesocricetus auratus; how it was run: as §2
Syrian golden hamster [20] = experiment: Antidyslipidemic activity in high fat diet-fed dyslipidemic syrian golden hamster model assessed as increase in serum ratio of HDL/total cholesterol level at 5 mg/kg relative to vehicle treated control; assay type: functional, Mesocricetus auratus; how it was run: as §2
[21] = target: T1, 3-hydroxy-3-methylglutaryl-coenzyme A reductase (Homo sapiens); experiment: Inhibition of HMG-CoA reductase using HMG-CoA as substrate at 50 uM; how it was run: as §3
Syrian golden hamster [22] = experiment: Antidyslipidemic activity in high fat diet-fed dyslipidemic syrian golden hamster model assessed as decrease in serum LDL level at 25 mg/kg relative to vehicle treated control; assay type: functional, Mesocricetus auratus; design: scale not given: the % may be the effect or the level left; how it was run: as §2
Syrian golden hamster [23] = experiment: Antidyslipidemic activity in high fat diet-fed dyslipidemic syrian golden hamster model assessed as decrease in serum total cholesterol level at 10 mg/kg relative to vehicle treated control; assay type: functional, Mesocricetus auratus; design: scale not given: the % may be the effect or the level left; how it was run: as §2
Syrian golden hamster [24] = experiment: Antidyslipidemic activity in high fat diet-fed dyslipidemic syrian golden hamster model assessed as decrease in serum triglyceride level at 10 mg/kg relative to vehicle treated control; assay type: functional, Mesocricetus auratus; design: scale not given: the % may be the effect or the level left; how it was run: as §2
Syrian golden hamster [25] = experiment: Antidyslipidemic activity in high fat diet-fed dyslipidemic syrian golden hamster model assessed as decrease in serum triglyceride level at 2.5 mg/kg relative to vehicle treated control; assay type: functional, Mesocricetus auratus; design: scale not given: the % may be the effect or the level left; how it was run: as §2
[26] = target: T1, 3-hydroxy-3-methylglutaryl-coenzyme A reductase (Homo sapiens); experiment: Inhibition of HMG-CoA reductase using HMG-CoA as substrate at 5 uM; how it was run: as §3
Syrian golden hamster [27] = experiment: Antidyslipidemic activity in high fat diet-fed dyslipidemic syrian golden hamster model assessed as decrease in serum triglyceride level at 5 mg/kg relative to vehicle treated control; assay type: functional, Mesocricetus auratus; design: scale not given: the % may be the effect or the level left; how it was run: as §2
Syrian golden hamster [28] = experiment: Antidyslipidemic activity in high fat diet-fed dyslipidemic syrian golden hamster model assessed as decrease in serum LDL level at 10 mg/kg relative to vehicle treated control; assay type: functional, Mesocricetus auratus; design: scale not given: the % may be the effect or the level left; how it was run: as §2
Syrian golden hamster [29] = experiment: Antidyslipidemic activity in high fat diet-fed dyslipidemic syrian golden hamster model assessed as decrease in serum HDL level at 10 mg/kg, po administered once daily for 7 days relative to vehicle treated control; assay type: functional, Mesocricetus auratus; design: scale not given: the % may be the effect or the level left
How it was run: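 Male Golden Syrian hamsters (12 weeks, 110 ± 10 g) fed high fat diet with fructose daily days 1–10; dosed orally once daily days 4–10 in 0.1% gum acacia vehicle, eight per group. Blood drawn from retro-orbital plexus into EDTA after last dose; plasma HDL-C by enzymatic auto-analyzer. Reported as % change versus vehicle-treated HFD group; t-test/ANOVA, p < 0.05.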

With COc1cccc(CN/C=C2\C=C(C=O)c3c(ccc4c(C)cc(=O)oc34)C2=O)c1 the Activity (Syrian golden hamster [1]) was 59%, the Activity (Syrian golden hamster [2]) was 47% and the Activity (Syrian golden hamster [3]) was 93%. The Activity (Syrian golden hamster [4]) was 3%, the Activity (Syrian golden hamster [5]) was 52% and the Activity [6] was 1.26 mM. The Activity (Syrian golden hamster [7]) was “Non-toxic”.
Work on O=C1O[C@H]([C@@H](O)CO)C(O)=C1O yielded an Activity [6] of 3.13 mM.
Compound Cc1cc(=O)oc2c3c(ccc12)C(=O)/C(=C/NCCCl)C=C3C=O has an Activity (Syrian golden hamster [1]) of 14%, an Activity (Syrian golden hamster [2]) of 17% and an Activity (Syrian golden hamster [3]) of 9%. The Activity (Syrian golden hamster [4]) was 19%, the Activity (Syrian golden hamster [5]) was 47% and the Activity [6] was 0.38 mM. For the same compound, the Activity (Syrian golden hamster [7]) was “Non-toxic”.
COc1ccc(CN/C=C2\C=C(C=O)c3c(ccc4c(C)cc(=O)oc34)C2=O)cc1 showed an Activity (Syrian golden hamster [8]) of 19%, an Activity (Syrian golden hamster [9]) of 45% and an Activity (Syrian golden hamster [10]) of 8%. The Activity (Syrian golden hamster [1]) was 54%, the Activity (Syrian golden hamster [11]) was 18% and the inhibition [12] was 63.8%. For the same compound, the Activity (Syrian golden hamster [13]) was 61%, the Activity (Syrian golden hamster [2]) was 47% and the Activity (Syrian golden hamster [14]) was 3%. It also gave an Activity (Syrian golden hamster [3]) of 80%, an inhibition [15] of 40.3% and an Activity (Syrian golden hamster [16]) of 71%. For the same compound, the Activity (Syrian golden hamster [17]) was 86%, the inhibition [18] was 34.2% and the Activity (Syrian golden hamster [19]) was 18%. The Activity (Syrian golden hamster [4]) was 1%, the Activity (Syrian golden hamster [20]) was 26% and the Activity (Syrian golden hamster [5]) was 70%. For the same compound, the inhibition [21] was 50.1%, the Activity (Syrian golden hamster [22]) was 19% and the Activity (Syrian golden hamster [23]) was 39%. The Activity (Syrian golden hamster [24]) was 58%, the Activity (Syrian golden hamster [25]) was 35% and the Activity [6] was 1.36 mM. The inhibition [26] was 26.1%, the Activity (Syrian golden hamster [7]) was “Non-toxic” and the Activity (Syrian golden hamster [27]) was 38%. The Activity (Syrian golden hamster [28]) was 14%.
For Cc1cc(=O)oc2c3c(ccc12)C(=O)/C(=C/NCCBr)C=C3C=O, the Activity (Syrian golden hamster [1]) was 10%, the Activity (Syrian golden hamster [2]) was 13% and the Activity (Syrian golden hamster [3]) was 15%. It also gave an Activity (Syrian golden hamster [5]) of 40%, an Activity (Syrian golden hamster [29]) of 1% and an Activity [6] of 0.1 mM. The Activity (Syrian golden hamster [7]) was “Non-toxic”.
With Cc1cc(=O)oc2c3c(ccc12)C(=O)/C(=C/NCCCO)C=C3C=O the Activity (Syrian golden hamster [1]) was 21%, the Activity (Syrian golden hamster [2]) was 26% and the Activity (Syrian golden hamster [3]) was 39%. For the same compound, the Activity (Syrian golden hamster [4]) was 3%, the Activity (Syrian golden hamster [5]) was 50% and the Activity [6] was 1.46 mM. The Activity (Syrian golden hamster [7]) was “Non-toxic”.
